ChEMBL document CHEMBL1240360, “TMC278, a next-generation nonnucleoside reverse transcriptase inhibitor (NNRTI), active against wild-type and NNRTI-resistant HIV-1” (Antimicrob Agents Chemother, 2010)

Columns and labels:
[1] = tested on: Human immunodeficiency virus 1; test: Antiviral activity against Human immunodeficiency virus 1 subtype G isolate RU132 infected in human PBMC cells by cell based assay; conditions: Human immunodeficiency virus 1, subtype G isolate RU132, PBMC
[2] = tested on: Human immunodeficiency virus 2; test: Antiviral activity against Human immunodeficiency virus 2 ROD infected in human MT4 cells assessed as reduction in virus induced cytopathicity; format: functional, organism-based; conditions: Human immunodeficiency virus 2, ISOLATE ROD
Outline: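 MT4 cells (1.5 × 10^5/ml) infected with HIV (MOI 0.01) were added to serial compound dilutions and incubated 5 days at 37°C in 5% CO2. Protection from virus-induced cell death was read by MTT tetrazolium colorimetry, giving an EC50 in micromolar.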

[3] = tested on: Human immunodeficiency virus 1; test: Antiviral activity against Human immunodeficiency virus 1 subtype G isolate JV1083 infected in human PBMC cells by cell based assay; conditions: Human immunodeficiency virus 1, subtype G isolate JV1083, PBMC
[4] = tested on: Human immunodeficiency virus 1; test: Antiviral activity against Human immunodeficiency virus 1 subtype B isolate WEJO infected in human PBMC cells by cell based assay
[5] = tested on: Human immunodeficiency virus 1; test: Antiviral activity against Human immunodeficiency virus 1 subtype (H) infected in human MT4 cells assessed as reduction in virus induced cytopathicity; format: functional, organism-based
Outline: (§1)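 Recombinant viruses were made by recombining patient-derived HIV-1 RT-PR sequences into an RT-PR-deleted HXB2 proviral clone transfected into MT4 cells. Subtype was assigned from PR/RT sequence by Smith-Waterman alignment to HXB2. MT4 cells (1.5 × 10^5/ml) were infected at MOI 0.01 with serially diluted compound for 5 days at 37°C. Viability was read by MTT and EC50 derived.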

[6] = tested on: Human immunodeficiency virus 1; test: Antiviral activity against Human immunodeficiency virus 1 subtype G isolate G3 infected in human PBMC cells by cell based assay; conditions: Human immunodeficiency virus 1, subtype G isolate G3, PBMC
[7] = tested on: Human immunodeficiency virus 1; test: Antiviral activity against Human immunodeficiency virus 1 group M subtype C assessed as days to viral replication breakthrough at 40 nM by cell based assay; format: functional
[8] = tested on: Human immunodeficiency virus 1; test: Antiviral activity against Human immunodeficiency virus 1 group M subtype D assessed as days to viral replication breakthrough at 10 nM by cell based assay; format: functional
[9] = tested on: Human immunodeficiency virus 1; test: Antiviral activity against Human immunodeficiency virus 1 subtype C isolate 93MW959 infected in human PBMC cells by cell based assay; conditions: Human immunodeficiency virus 1, subtype C isolate 93MW959, PBMC
[10] = tested on: Human immunodeficiency virus 1; test: Antiviral activity against Human immunodeficiency virus 1 group M subtype AG assessed as days to viral replication breakthrough at 40 nM by cell based assay; format: functional
[11] = tested on: Human immunodeficiency virus 1; test: Antiviral activity against Human immunodeficiency virus 1 subtype C isolate 93IN101 infected in human PBMC cells by cell based assay; conditions: Human immunodeficiency virus 1, subtype C isolate 93IN101, PBMC
[12] = tested on: Human immunodeficiency virus 1; test: Antiviral activity against Human immunodeficiency virus 1 subtype O isolate BCF02 infected in human PBMC cells by cell based assay; conditions: Human immunodeficiency virus 1, subtype O isolate BCF02, PBMC
[13] = tested on: Human immunodeficiency virus 1; test: Antiviral activity against Human immunodeficiency virus 1 subtype F1 infected in human MT4 cells assessed as reduction in virus induced cytopathicity; format: functional, organism-based; conditions: Human immunodeficiency virus 1, subtype F1, MT4; outline: as §1
[14] = tested on: Human immunodeficiency virus 1; test: Antiviral activity against Human immunodeficiency virus 1 group M subtype H assessed as days to viral replication breakthrough at 10 nM by cell based assay; format: functional
[15] = tested on: Human immunodeficiency virus 1; test: Antiviral activity against Human immunodeficiency virus 1 subtype F isolate 93BR020 infected in human PBMC cells by cell based assay; conditions: Human immunodeficiency virus 1, subtype F isolate 93BR020, PBMC
[16] = tested on: Human immunodeficiency virus 1; test: Antiviral activity against Human immunodeficiency virus 1 subtype C infected in human MT4 cells assessed as reduction in virus induced cytopathicity; format: functional, organism-based; outline: as §1
[17] = tested on: Human immunodeficiency virus 1; test: Antiviral activity against Human immunodeficiency virus 1 subtype BG infected in human MT4 cells assessed as reduction in virus induced cytopathicity; format: functional, organism-based; outline: as §1
[18] = tested on: Human immunodeficiency virus 1; test: Antiviral activity against Human immunodeficiency virus 1 subtype D isolate 92UG001 infected in human PBMC cells by cell based assay; conditions: Human immunodeficiency virus 1, subtype D isolate 92UG001, PBMC
[19] = tested on: Human immunodeficiency virus 1; test: Antiviral activity against Human immunodeficiency virus 1 group M subtype B assessed as days to viral replication breakthrough at 10 nM by cell based assay; format: functional
[20] = tested on: Human immunodeficiency virus 1; test: Antiviral activity against Human immunodeficiency virus 1 subtype D isolate 92UG035 infected in human PBMC cells by cell based assay; conditions: Human immunodeficiency virus 1, subtype D 92UG035, PBMC
[21] = tested on: Human immunodeficiency virus 1; test: Antiviral activity against Human immunodeficiency virus 1 subtype E isolate 93TH073 infected in human PBMC cells by cell based assay; conditions: Human immunodeficiency virus 1, subtype E 93TH073, PBMC
[22] = tested on: Human immunodeficiency virus 1; test: Antiviral activity against Human immunodeficiency virus 1 group M subtype G assessed as days to viral replication breakthrough at 40 nM by cell based assay; format: functional
[23] = tested on: Human immunodeficiency virus 1; test: Antiviral activity against Human immunodeficiency virus 1 group M subtype AE assessed as days to viral replication breakthrough at 10 nM by cell based assay; format: functional
[24] = tested on: Human immunodeficiency virus 1; test: Antiviral activity against Human immunodeficiency virus 1 group M subtype AE assessed as days to viral replication breakthrough at 200 nM by cell based assay; format: functional
[25] = tested on: Human immunodeficiency virus 1; test: Antiviral activity against Human immunodeficiency virus 1 group M subtype F1 assessed as days to viral replication breakthrough at 40 nM by cell based assay; format: functional
[26] = tested on: Human immunodeficiency virus 1; test: Antiviral activity against Human immunodeficiency virus 1 group M subtype A1 assessed as days to viral replication breakthrough at 40 nM by cell based assay; format: functional
[27] = tested on: Human immunodeficiency virus 1; test: Antiviral activity against Human immunodeficiency virus 1 group M subtype H assessed as days to viral replication breakthrough at 40 nM by cell based assay; format: functional
[28] = tested on: Human immunodeficiency virus 1; test: Antiviral activity against Human immunodeficiency virus 1 group M subtype AG assessed as days to viral replication breakthrough at 10 nM by cell based assay; format: functional
[29] = tested on: Human immunodeficiency virus 1; test: Antiviral activity against Human immunodeficiency virus 1 group M subtype C assessed as days to viral replication breakthrough at 200 nM by cell based assay; format: functional
[30] = tested on: Human immunodeficiency virus 1; test: Antiviral activity against Human immunodeficiency virus 1 group M subtype B assessed as days viral replication at 200 nM by cell based assay; format: functional

Question: What does the source list for `Cc1cc(/C=C/C#N)cc(C)c1Nc1ccnc(Nc2ccc(C#N)cc2)n1` [RILPIVIRINE]?
Answer: EC50 [1]: 0.51 nM; EC50 [2]: 5220 nM; EC50 [3]: 0.26 nM; EC50 [4]: 0.08 nM; EC50 [5]: 0.24 nM; EC50 [6]: 0.25 nM; Activity [7]: > 31 days; Activity [8]: 20 days; EC50 [9]: 0.11 nM; Activity [10]: > 31 days; EC50 [11]: 0.53 nM; EC50 [12]: 2.88 nM; EC50 [13]: 0.21 nM; Activity [14]: > 31 days; EC50 [15]: 0.16 nM; EC50 [16]: 0.3 nM; EC50 [17]: 0.22 nM; EC50 [18]: 0.26 nM; Activity [19]: 7 days; EC50 [20]: 0.07 nM; EC50 [21]: 0.07 nM; Activity [22]: > 31 days; Activity [23]: > 31 days; Activity [24]: > 31 days; Activity [25]: > 31 days; Activity [26]: > 31 days; Activity [27]: > 31 days; Activity [28]: > 31 days; Activity [29]: > 31 days; Activity [30]: > 31 days
